{"source": "ChEMBL document CHEMBL3228016", "about": "“Antiallergy agents. 1. 1,6-Dihydro-6-oxo-2-phenylpyrimidine-5-carboxylic acids and esters” (1979)", "tested_on": "Rattus norvegicus", "assay": "Antiallergic activity in po dosed Sprague-Dawley rat passive cutaneous analphylaxis model assessed as inhibition of allergic response administered 10 mins prior to antigen challenge", "assay_type": "functional", "conditions": "read-out: ID50 (the source's name)", "outline": "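Modified Ovary rat passive cutaneous anaphylaxis screen in male Sprague-Dawley rats, with 24 h between sensitization and antigen challenge. Acidic compounds were dissolved in aqueous NaHCO3 where possible; others were suspended in aqueous sodium citrate with Tween 40/sodium carboxymethylcellulose. Dosing was iv 1 min or po 10 min before challenge. ID50 is the dose giving 50% inhibition of the response; significance was p ≤ 0.05 by Student's t test.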"}
{"molecule": "CCOC(=O)c1cnc(-c2ccc(C(F)(F)F)cc2)[nH]c1=O", "values": [{"measurement": "ED50", "value": "> 5", "unit": "mg/kg"}]}
{"molecule": "CCOC(=O)c1cnc(-c2cccc(OC)c2)nc1O", "values": [{"measurement": "ED50", "value": 10, "unit": "mg/kg"}]}
{"molecule": "CCOC(=O)c1cnc(-c2cccc(OCC)c2)[nH]c1=O", "values": [{"measurement": "ED50", "value": 50, "unit": "mg/kg"}]}
{"molecule": "CCOC(=O)c1cnc(-c2ccccc2)n(C)c1=O", "values": [{"measurement": "ED50", "value": "> 5", "unit": "mg/kg"}]}
{"molecule": "CCOC(=O)c1cnc(-c2ccccc2F)[nH]c1=O", "values": [{"measurement": "ED50", "value": "> 10", "unit": "mg/kg"}]}
{"molecule": "CCOC(=O)c1cnc(-c2cc(S(=O)(=O)N(C)C)ccc2OCC)[nH]c1=O", "values": [{"measurement": "ED50", "value": 50, "unit": "mg/kg"}]}
{"molecule": "CCOC(=O)c1cnc(-c2cccc(C(F)(F)F)c2)[nH]c1=O", "values": [{"measurement": "ED50", "value": 50, "unit": "mg/kg"}]}
{"molecule": "CCOc1ccc([N+](=O)[O-])cc1-c1ncc(C(=O)O)c(=O)[nH]1", "values": [{"measurement": "ED50", "value": 25, "unit": "mg/kg"}]}
{"molecule": "CCOC(=O)c1cnc(-c2cc([N+](=O)[O-])cc([N+](=O)[O-])c2OCC)[nH]c1=O", "values": [{"measurement": "ED50", "value": "> 50", "unit": "mg/kg"}]}
{"molecule": "Cn1c(-c2ccccc2)ncc(C(=O)O)c1=O", "values": [{"measurement": "ED50", "value": 50, "unit": "mg/kg"}]}
{"molecule": "CCOc1ccccc1-c1nc(=O)c(C(=O)O)cn1C", "values": [{"measurement": "ED50", "value": "> 40", "unit": "mg/kg"}]}
{"molecule": "CCOC(=O)c1cnc(-c2ccccc2)nc1OC", "values": [{"measurement": "ED50", "value": "> 5", "unit": "mg/kg"}]}
{"molecule": "CC1Cc2cccc(-c3ncc(C(=O)O)c(=O)[nH]3)c2O1", "note": "(racemic)", "values": [{"measurement": "ED50", "value": 5, "unit": "mg/kg"}]}
{"molecule": "CCOC(=O)c1cnc(-c2cc(S(=O)(=O)N(C)C(C)C)ccc2OCC)[nH]c1=O", "values": [{"measurement": "ED50", "value": "> 10", "unit": "mg/kg"}]}
{"molecule": "CCOC(=O)c1cnc(-c2cc(OC)ccc2OC)[nH]c1=O", "values": [{"measurement": "ED50", "value": 5, "unit": "mg/kg"}]}
{"molecule": "O=C(O)c1cnc(-c2ccccc2O)[nH]c1=O", "values": [{"measurement": "ED50", "value": "> 5", "unit": "mg/kg"}]}
{"molecule": "CCOc1ccccc1-c1ncc(C(=O)O)c(=O)n1C", "values": [{"measurement": "ED50", "value": "> 50", "unit": "mg/kg"}]}
{"molecule": "CCOc1ccc(N(C)C)cc1-c1ncc(C(=O)O)c(=O)[nH]1", "values": [{"measurement": "ED50", "value": 0.3, "unit": "mg/kg"}]}
{"molecule": "CC(C)Oc1ccccc1-c1ncc(C(=O)O)c(=O)[nH]1", "values": [{"measurement": "ED50", "value": 0.8, "unit": "mg/kg"}]}
{"molecule": "O=C(O)c1cnc(-c2ccc(C(F)(F)F)cc2)[nH]c1=O", "values": [{"measurement": "ED50", "value": "> 5", "unit": "mg/kg"}]}
{"molecule": "CCOC(=O)c1cnc(-c2ccccc2OC)[nH]c1=O", "values": [{"measurement": "ED50", "value": 10, "unit": "mg/kg"}]}
{"molecule": "COc1ccccc1-c1ncc(C(=O)O)c(=O)[nH]1", "values": [{"measurement": "ED50", "value": 10, "unit": "mg/kg"}]}
{"molecule": "COc1ccc(OC)c(-c2ncc(C(=O)O)c(=O)[nH]2)c1", "values": [{"measurement": "ED50", "value": 1, "unit": "mg/kg"}]}
{"molecule": "COc1ccc(-c2ncc(C(=O)O)c(=O)[nH]2)cc1", "values": [{"measurement": "ED50", "value": "> 5", "unit": "mg/kg"}]}
{"molecule": "CCOC(=O)c1cnc(-c2ccc(OC)cc2OC)[nH]c1=O", "values": [{"measurement": "ED50", "value": 5, "unit": "mg/kg"}]}
{"molecule": "O=C(O)c1cnc(-c2cccc(C(F)(F)F)c2)[nH]c1=O", "values": [{"measurement": "ED50", "value": 33, "unit": "mg/kg"}]}
{"molecule": "CCOC(=O)c1cnc(-c2ccccc2OC(C)C)[nH]c1=O", "values": [{"measurement": "ED50", "value": 2, "unit": "mg/kg"}]}
{"molecule": "CCSc1ccccc1-c1ncc(C(=O)O)c(=O)[nH]1", "values": [{"measurement": "ED50", "value": 25, "unit": "mg/kg"}]}
{"molecule": "CCOC(=O)c1cnc(-c2ccccc2SC)[nH]c1=O", "values": [{"measurement": "ED50", "value": "> 25", "unit": "mg/kg"}]}
{"molecule": "CCOC(=O)c1cnc(-c2cccc3c2OC(C)C3)[nH]c1=O", "note": "(racemic)", "values": [{"measurement": "ED50", "value": 5, "unit": "mg/kg"}]}
{"molecule": "CCOc1ccc(Cl)cc1-c1ncc(C(=O)O)c(=O)[nH]1", "values": [{"measurement": "ED50", "value": 0.5, "unit": "mg/kg"}]}
{"molecule": "CCOC(=O)c1cnc(-c2ccccc2OC(C)CC)[nH]c1=O", "note": "(stereo not given)", "values": [{"measurement": "ED50", "value": 0.5, "unit": "mg/kg"}]}
{"molecule": "COc1cccc(-c2ncc(C(=O)O)c(=O)[nH]2)c1", "values": [{"measurement": "ED50", "value": 10, "unit": "mg/kg"}]}
{"molecule": "CCOC(=O)C(=O)Nc1ccc(OCC)c(-c2ncc(C(=O)OCC)c(=O)[nH]2)c1", "values": [{"measurement": "ED50", "value": 5, "unit": "mg/kg"}]}
{"molecule": "CCCOc1ccc(OC)cc1-c1ncc(C(=O)O)c(=O)[nH]1", "values": [{"measurement": "ED50", "value": 0.3, "unit": "mg/kg"}]}
{"molecule": "CCOC(=O)c1cnc(-c2cc(N)ccc2OCC)[nH]c1=O", "values": [{"measurement": "ED50", "value": 0.5, "unit": "mg/kg"}]}
{"molecule": "O=C(O)c1cnc(-c2ccccc2F)[nH]c1=O", "values": [{"measurement": "ED50", "value": 5, "unit": "mg/kg"}]}
{"molecule": "CCOc1ccc(S(=O)(=O)N(C)C)cc1-c1ncc(C(=O)O)c(=O)[nH]1", "values": [{"measurement": "ED50", "value": "> 50", "unit": "mg/kg"}]}
{"molecule": "CCCCCOc1ccccc1-c1ncc(C(=O)OCC)c(=O)[nH]1", "values": [{"measurement": "ED50", "value": 2, "unit": "mg/kg"}]}
{"molecule": "CC(C)COc1ccccc1-c1ncc(C(=O)O)c(=O)[nH]1", "values": [{"measurement": "ED50", "value": 0.5, "unit": "mg/kg"}]}
{"molecule": "CCOc1ccc(S(=O)(=O)N(CC)CC)cc1-c1ncc(C(=O)O)c(=O)[nH]1", "values": [{"measurement": "ED50", "value": 40, "unit": "mg/kg"}]}
{"molecule": "CCCCCOc1ccccc1-c1ncc(C(=O)O)c(=O)[nH]1", "values": [{"measurement": "ED50", "value": 3, "unit": "mg/kg"}]}
{"molecule": "COc1ccc(-c2ncc(C(=O)O)c(=O)[nH]2)c(OC)c1", "values": [{"measurement": "ED50", "value": 5, "unit": "mg/kg"}]}
{"molecule": "C=CCOc1ccccc1-c1ncc(C(=O)OCC)c(=O)[nH]1", "values": [{"measurement": "ED50", "value": 0.5, "unit": "mg/kg"}]}
{"molecule": "CSc1ccccc1-c1ncc(C(=O)O)c(=O)[nH]1", "values": [{"measurement": "ED50", "value": "> 20", "unit": "mg/kg"}]}
